Hits are enriched below; roughly 3.9% of the tested compounds scored in any of these assays.
DNA FID counter: fluorescent intercalator displacement, NS3 helicase counter-screen; inhibition, % at 7.9 µM; DNA fluorescent intercalator displacement, fluorescence; 290,000 tested, 0.17% active; in the data active = inhibition above about 37%;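 also: 0% = vehicle and 100% = reference compound; higher means more ethidium bromide displaced from hairpin DNA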
HSF1 inhib: HSF1 inhibition. NIH3T3-HGL HSE-luciferase, MG132-induced, luminescence 8 h; hits give low values. activity change, negative = inhibition, % at 7.5 µM (by protocol). 300,000 tested, 0.77% active. AID 2098;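 active = more than half of replicate wells show activity change below -50%, luminescence cut by over half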;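 also: luciferase reports HSF-1 transcriptional activity via heat shock element; 0% = median of DMSO wells and -100% = zero luminescence signal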
HSF-1 act: increases HSF-1 driven luciferase reporter signal. NIH3T3-HGL HSF-1 luciferase reporter, MG132, 8 h; 100% = twice DMSO control signal. activation, % at 9 µM. 300,000 tested, 1.7% active. AID 504408;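 active = mean replicate activation of at least 50% with a set share of replicates each reaching 50%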;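 also: 0% = median of the neutral control wells and 100% = twice that signal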
HSP90 inh: HSP90 refolding inhibition in rabbit reticulocyte lysate. luciferase refolding luminescence, 3 h. inhibition, % at 5.6 µM. 290,000 tested, 0.91% active. AID 1789;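 active = inhibition above the screen-wide mean plus 3 SD, computed separately per campaign, cut at about 16% in these data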;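 also: 0% = DMSO wells and 100% = 60 µM geldanamycin wells; inhibitors lower the luminescence because luciferase stays unfolded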
NS3 helicase inh: blocks Hepatitis C virus NS3 helicase unwinding. NS3 helicase DNA unwinding, Cy5 molecular beacon fluorescence. inhibition, % at 10.9 µM. 290,000 tested, 0.56% active;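 active = inhibition above the mean of all tested compounds plus 3 SD, set per campaign, cut at about 35% in these data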;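 also: 0% = DMSO wells and 100% = thioflavine S control wells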
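Control set: DMSO versus 110 µM thioflavine S; Material: NS3 helicase fragment of HCV; Measured by: Cy5 fluorescence at 0 and 60 min, beacon hairpin quenching; Read-out basis: percent inhibition from t60/t0 fluorescence ratio; Times: reaction time 60 min, 25 °C; Repeats: single replicate; Compound dosing: single dose, 10.9 µM nominal final, DMSO 0.8% final.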
HCV core dimer: HCV core protein dimerization inhibition; TR-FRET GST/Flag-core106 dimerization, 1536-well; inhibition, % at 5 µM; 300,000 tested, 0.33% active;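 active = inhibition above the mean of all tested compounds plus 3 SD, set per screening campaign, cut at about 45% in these data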
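Material: GST/Flag-tagged HCV core106 proteins. Incubation: 4 h, 22.5 °C incubation. Read-out basis: inhibition (%) from 671 over 617 nm ratio. Measured by: TR-FRET, excitation 340 nm, emission 617 and 671 nm.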
Active calls of the source: *.

For COc1ccccc1CNC(=O)CSc1ccc(-c2ccccn2)nn1 the results were DNA FID counter -8, HSF1 inhib 0, HSF-1 act 3, HSP90 inh 2, NS3 helicase inh -2 and HCV core dimer 56*.
`Cc1c(/C(O)=C2/C(=O)C(=O)N(CCN(C)C)C2c2ccc(C(C)C)cc2)cnn1-c1ccccc1` (stereo unspecified) gave DNA FID counter -23, HSF1 inhib -10, HSF-1 act 4, HSP90 inh -2, NS3 helicase inh -1 and HCV core dimer 1.
For CN1CCN(CC(=O)Nc2nnc(-c3cccs3)s2)CC1 the results were DNA FID counter 0, HSF1 inhib -54*, HSF-1 act -62, HSP90 inh -1, NS3 helicase inh 6 and HCV core dimer 7.
`COc1ccc(Br)c(C(=O)OCc2cc(=O)oc3cc(C)ccc23)c1` gave DNA FID counter -10, HSF1 inhib 12, HSF-1 act 44, HSP90 inh 1, NS3 helicase inh 0 and HCV core dimer 4.
`COc1ccc(Nc2nc(-c3sc(NC(C)=O)nc3C)cs2)cc1` gave DNA FID counter 6, HSF1 inhib -14, HSF-1 act -2, HSP90 inh 0, NS3 helicase inh 2 and HCV core dimer 59*.
`Cc1ccc(C(=O)NCCNC(=O)c2ccc(F)cc2)cn1` gave DNA FID counter -2, HSF1 inhib -3, HSF-1 act -6, HSP90 inh -2, NS3 helicase inh 10 and HCV core dimer -2.
Screening Cc1ccc(S(=O)(=O)N(C)CC(=O)Nc2ccncc2)cc1 returned DNA FID counter -2, HSF1 inhib -4, HSF-1 act 1, HSP90 inh -2, NS3 helicase inh -4 and HCV core dimer -2.
`CC1(C)CC(N2CCC(=O)N(C3CC(C)(C)NC(C)(C)C3)C2)CC(C)(C)N1` gave DNA FID counter 37*, HSF1 inhib 1, HSF-1 act -14, HSP90 inh 3, NS3 helicase inh 6 and HCV core dimer 2.
For Cn1cnc([N+](=O)[O-])c1S(=O)(=O)c1ccc(Cl)cc1 the results were DNA FID counter 0, HSF1 inhib 127, HSF-1 act 150*, HSP90 inh 3 and NS3 helicase inh 6.
OCC1CCCN(Cc2cn(Cc3ccccc3)nc2-c2cc3ccccc3o2)C1 (stereo unspecified) was read as DNA FID counter 27, HSF1 inhib 10, HSF-1 act 24, HSP90 inh -1, NS3 helicase inh -34 and HCV core dimer 1.
`COc1ccc(N=Cc2ccc[nH]2)cc1` gave DNA FID counter 5, HSF1 inhib -62*, HSF-1 act -66, HSP90 inh 1, NS3 helicase inh -1 and HCV core dimer -6.
For CC(C)(C)N1C(=O)Cc2c1nc(N)c1c(N)nc(N3CCCCC3CO)c(C#N)c21 (stereo unspecified) the results were DNA FID counter 7, HSF1 inhib 24, HSF-1 act 68*, HSP90 inh 2, NS3 helicase inh -2 and HCV core dimer -2.
`CCN1C(=O)[C@@H]2[C@@H](c3ccc(-c4ccc(Cl)c(Cl)c4)c(OC)c3)N3CCCC[C@@]3(C(=O)OC)[C@@H]2C1=O` gave HSF1 inhib -1, HSF-1 act 6 and HCV core dimer 5.
Screening CC(C)OC(=O)CNc1n[nH]c(=S)[nH]c1=O returned DNA FID counter 4, HSF1 inhib 1, HSF-1 act 35, HSP90 inh 17* and NS3 helicase inh 7.
COc1ccc(/C=C2\OC(=O)c3c(OC)cccc32)cc1OC was read as DNA FID counter -18, HSF1 inhib 39, HSF-1 act 76*, HSP90 inh 1, NS3 helicase inh 1 and HCV core dimer 2.
`N#C/C(=C(/O)CSc1nnc(Cc2cccs2)n1C1CCCCC1)c1nc2ccccc2[nH]1` gave DNA FID counter -33, HSF1 inhib 8, HSF-1 act -2, HSP90 inh 6, NS3 helicase inh 9 and HCV core dimer 63*.
`C=CCOc1ccc(/C=N/N2C(=O)C(CC(=O)Nc3ccc(F)cc3F)SC2=NC)cc1` (stereo unspecified) gave DNA FID counter 0, HSF1 inhib 29, HSF-1 act 54*, HSP90 inh -4, NS3 helicase inh -4 and HCV core dimer 1.
`C[C@@H]1C[C@H]2[C@@H]3C[C@H](F)C4=CC(=O)C(Cl)=C[C@]4(C)[C@@]3(F)[C@@H](O)C[C@]2(C)[C@@]1(O)C(=O)CO` gave DNA FID counter -8, HSF1 inhib -50*, HSF-1 act -53, HSP90 inh 2, NS3 helicase inh -8 and HCV core dimer 4.
c1ccc(-c2ccc(OCCCNC3CCCC3)cc2)cc1 was read as DNA FID counter 41*, HSF1 inhib 2, HSF-1 act 17, HSP90 inh 3, NS3 helicase inh -28 and HCV core dimer -6.
`COc1ccc(NC(=O)c2cccc(OS(=O)(=O)N(C)C)c2)cc1` gave DNA FID counter -8, HSF1 inhib 34, HSF-1 act 54*, HSP90 inh 3, NS3 helicase inh -6 and HCV core dimer -3.
CC(=O)OCCCNc1cc(Sc2ccc(C)cc2)c2nonc2c1[N+](=O)[O-] was read as DNA FID counter 1, HSF1 inhib -80*, HSF-1 act -84, HSP90 inh 5, NS3 helicase inh 2 and HCV core dimer -4.
Screening COC(=O)c1c(-c2cc(C)ccc2C)csc1NC(=O)C1CC=CCC1C(=O)O (stereo unspecified) returned DNA FID counter -35, HSF1 inhib -5, HSF-1 act 3, HSP90 inh 0, NS3 helicase inh 28 and HCV core dimer 9.
`CSCC[C@H](NC(=O)C1CCC(CNC(=O)[C@@H]2CCCN2C(=O)OC(C)(C)C)CC1)C(=O)O` (stereo partly specified) gave DNA FID counter -11, HSF1 inhib -8, HSF-1 act -2, HSP90 inh 2 and NS3 helicase inh -10.
`CC(C)(C)C(=O)OCCNc1nc(-c2ccccc2)nc2ccccc12` gave DNA FID counter 5, HSF1 inhib 3, HSF-1 act -13, HSP90 inh 2, NS3 helicase inh -12 and HCV core dimer 2.
Screening Cc1cccc(C(=O)Oc2ccc(/C=N/NC(=O)c3ccccc3O)cc2)c1 returned DNA FID counter -5, HSF1 inhib 53, HSF-1 act 55*, HSP90 inh -6, NS3 helicase inh 10 and HCV core dimer 10.
Cc1ccc(S(=O)(=O)CCc2nc3ccccc3n2CCC#N)cc1 was read as DNA FID counter -1, HSF1 inhib -14, HSF-1 act -13, HSP90 inh -1, NS3 helicase inh 5 and HCV core dimer -3.
CC(C)c1cc(NC(=O)C(C)(C)C)cc(C(C)C)c1O was read as DNA FID counter -2, HSF1 inhib -2, HSF-1 act 4, HSP90 inh 1, NS3 helicase inh 1 and HCV core dimer 2.
For O=C(Nc1ccc2oc(-c3ccncc3)nc2c1)c1ccc([N+](=O)[O-])o1 the results were DNA FID counter -13, HSF1 inhib 101, HSF-1 act 84*, HSP90 inh 0, NS3 helicase inh -1 and HCV core dimer 8.

Source: PubChem (several laboratories)
